Measurements taken from ChEMBL document CHEMBL2203171, “The use of small molecule probes to study spatially separated stimulus-induced signaling pathways” (Bioorg Med Chem Lett, 2012).
Active and inactive are the calls of the source. The calls are words filed in the database; no cut-off is given here.

Columns and labels:
Format in all cases: cell-based
[1] = target: T1, Inhibitor of nuclear factor kappa-B kinase subunit beta (Mus musculus) (UniProt O88351); experiment: Inhibition of IKKbeta in C57BL/6 mouse BMDM cells assessed as inhibition of TNFalpha-induced IkappaBalpha degradation at 50 uM up to 90 mins by Western blot analysis
T1 sequence (whole entry): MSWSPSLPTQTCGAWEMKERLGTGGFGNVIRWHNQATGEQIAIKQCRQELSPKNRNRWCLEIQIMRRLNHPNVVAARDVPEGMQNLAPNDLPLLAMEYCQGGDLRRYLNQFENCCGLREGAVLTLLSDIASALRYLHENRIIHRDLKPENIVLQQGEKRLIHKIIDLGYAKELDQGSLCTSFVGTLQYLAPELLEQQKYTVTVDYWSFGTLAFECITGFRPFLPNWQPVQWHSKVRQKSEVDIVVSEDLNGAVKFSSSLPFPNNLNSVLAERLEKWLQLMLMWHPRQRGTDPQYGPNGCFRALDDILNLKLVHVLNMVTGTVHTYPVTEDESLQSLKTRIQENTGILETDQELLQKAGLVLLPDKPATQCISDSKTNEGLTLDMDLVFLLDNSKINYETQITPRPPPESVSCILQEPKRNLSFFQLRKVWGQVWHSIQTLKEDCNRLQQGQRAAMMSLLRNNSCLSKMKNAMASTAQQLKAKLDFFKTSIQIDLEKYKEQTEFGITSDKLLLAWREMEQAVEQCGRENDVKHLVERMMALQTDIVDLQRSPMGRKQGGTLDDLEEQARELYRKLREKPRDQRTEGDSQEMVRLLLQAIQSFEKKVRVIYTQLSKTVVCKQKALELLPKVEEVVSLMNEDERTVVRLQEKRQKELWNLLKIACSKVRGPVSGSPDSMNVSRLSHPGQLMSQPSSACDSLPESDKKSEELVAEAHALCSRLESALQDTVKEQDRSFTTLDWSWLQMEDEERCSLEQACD

[2] = target: Toll-like receptor 4 (Homo sapiens) (UniProt O00206); experiment: Inhibition of MyD88 recruitment to TLR4 cytoplasmic domain expressed in CHO cells at 25 to 50 uM incubated for 30 mins prior to CCf2/AM loading measured after 1 hr by beta-lactamase complementation assay
Sequence of Toll-like receptor 4 (Homo sapiens) (O00206 whole entry, the tested form may be a part): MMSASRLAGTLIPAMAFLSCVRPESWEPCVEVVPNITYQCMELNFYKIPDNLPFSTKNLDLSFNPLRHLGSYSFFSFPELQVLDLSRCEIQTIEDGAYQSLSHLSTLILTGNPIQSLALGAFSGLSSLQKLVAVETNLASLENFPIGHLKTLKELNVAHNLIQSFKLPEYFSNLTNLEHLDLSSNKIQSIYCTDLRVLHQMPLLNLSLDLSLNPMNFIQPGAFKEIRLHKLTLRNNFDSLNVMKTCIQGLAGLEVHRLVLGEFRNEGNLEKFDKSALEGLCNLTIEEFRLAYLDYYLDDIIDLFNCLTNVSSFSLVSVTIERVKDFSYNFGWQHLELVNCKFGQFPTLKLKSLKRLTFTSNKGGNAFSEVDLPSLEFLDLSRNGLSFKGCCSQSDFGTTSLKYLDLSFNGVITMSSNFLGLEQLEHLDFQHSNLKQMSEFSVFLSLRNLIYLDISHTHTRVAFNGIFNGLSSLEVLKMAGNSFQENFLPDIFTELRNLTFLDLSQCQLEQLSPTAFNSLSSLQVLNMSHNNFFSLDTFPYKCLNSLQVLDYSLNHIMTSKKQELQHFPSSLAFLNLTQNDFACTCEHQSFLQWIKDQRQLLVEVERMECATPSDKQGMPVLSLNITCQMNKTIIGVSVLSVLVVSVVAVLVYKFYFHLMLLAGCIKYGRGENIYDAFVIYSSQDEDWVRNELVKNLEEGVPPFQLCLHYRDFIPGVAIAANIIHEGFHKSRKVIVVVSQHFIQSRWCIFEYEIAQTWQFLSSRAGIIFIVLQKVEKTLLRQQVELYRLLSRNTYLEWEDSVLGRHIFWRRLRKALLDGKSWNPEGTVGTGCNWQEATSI
Outline: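 CHO cells co-expressing TLR4- and MyD88-β-lactamase fragment fusions, or empty-vector controls, were plated for 24 h and then treated 30 min with compound at 25 or 50 μM. Cells were loaded with 1 μM CCF2/AM for 1 h at room temperature and imaged by fluorescence microscopy (405 nm excitation, 435 nm long-pass emission). Read-out: percent of blue (β-lactamase-positive) cells.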

[3] = target: MAP kinase p38 (Mus musculus) (UniProt P47811+O08911+Q9WUI1+Q9Z1B7); experiment: Inhibition of MAPK p38 in C57BL/6 mouse BMDM cells assessed as inhibition of TNFalpha-induced phosphorylation at 50 uM up to 90 mins by Western blot analysis
[4] = target: T1, Inhibitor of nuclear factor kappa-B kinase subunit beta (Mus musculus); experiment: Inhibition of IKKbeta in C57BL/6 mouse BMDM cells assessed as inhibition of LPS-induced phosphorylation at 25 uM after 5 mins by Western blot analysis
Outline: (§1)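 C57BL/6 marrow-derived macrophages were cultured in 70% growth medium/30% L929-conditioned medium and refreshed 12-14 h before stimulation. Stimuli were TNF 40 ng/ml or LPS 100 ng/ml, ± compound at 25 μM from a 200x DMSO stock. Western blots tracked IKK, p38, IκBα and phospho-RelA. Results from three independent experiments were quantitated and normalized.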

[5] = target: T1, Inhibitor of nuclear factor kappa-B kinase subunit beta (Mus musculus); experiment: Inhibition of IKKbeta in C57BL/6 mouse BMDM cells assessed as inhibition of LPS-induced IkappaBalpha phosphorylation at 25 uM after 5 mins by Western blot analysis; outline: as §1
[6] = target: T1, Inhibitor of nuclear factor kappa-B kinase subunit beta (Mus musculus); experiment: Inhibition of IKKbeta in C57BL/6 mouse BMDM cells assessed as inhibition of LPS-induced RelA phosphorylation at 25 uM after 5 mins by Western blot analysis; outline: as §1
[7] = target: T2, Toll-like receptor 9 (Mus musculus) (UniProt Q9EQU3); experiment: Inhibition of MyD88 recruitment to TLR9 in C57BL/6 mouse BMDM cells assessed as inhibition of CpG-induced p38 MAPK activity up to 90 mins
T2 sequence (whole entry): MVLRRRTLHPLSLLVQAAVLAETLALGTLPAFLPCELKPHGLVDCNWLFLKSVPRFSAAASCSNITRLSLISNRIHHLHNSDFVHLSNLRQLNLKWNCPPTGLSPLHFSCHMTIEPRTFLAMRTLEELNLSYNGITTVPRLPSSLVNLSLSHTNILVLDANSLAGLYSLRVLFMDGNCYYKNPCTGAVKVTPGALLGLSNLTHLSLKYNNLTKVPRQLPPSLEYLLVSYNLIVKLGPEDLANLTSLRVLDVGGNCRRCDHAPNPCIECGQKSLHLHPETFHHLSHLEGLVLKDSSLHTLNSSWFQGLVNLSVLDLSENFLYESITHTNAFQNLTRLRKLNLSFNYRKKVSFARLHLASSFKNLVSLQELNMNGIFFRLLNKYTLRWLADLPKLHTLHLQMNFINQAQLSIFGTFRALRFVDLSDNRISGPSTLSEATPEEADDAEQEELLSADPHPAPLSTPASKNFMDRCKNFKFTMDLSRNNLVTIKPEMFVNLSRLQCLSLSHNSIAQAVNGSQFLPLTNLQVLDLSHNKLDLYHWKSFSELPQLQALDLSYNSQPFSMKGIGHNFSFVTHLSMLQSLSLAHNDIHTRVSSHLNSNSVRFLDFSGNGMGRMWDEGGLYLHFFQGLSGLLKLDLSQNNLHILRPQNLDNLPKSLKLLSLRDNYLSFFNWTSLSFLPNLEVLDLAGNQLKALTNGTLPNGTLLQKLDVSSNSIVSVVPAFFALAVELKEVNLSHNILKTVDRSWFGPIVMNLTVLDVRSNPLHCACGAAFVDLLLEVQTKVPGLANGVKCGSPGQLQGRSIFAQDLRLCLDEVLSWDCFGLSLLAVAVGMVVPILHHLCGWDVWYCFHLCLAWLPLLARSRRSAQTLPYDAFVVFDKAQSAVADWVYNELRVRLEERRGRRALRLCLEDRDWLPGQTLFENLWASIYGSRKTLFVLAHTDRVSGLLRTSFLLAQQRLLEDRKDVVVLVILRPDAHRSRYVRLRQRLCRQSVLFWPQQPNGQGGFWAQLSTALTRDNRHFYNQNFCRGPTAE
Outline: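 Bone marrow macrophages from C57BL/6 mice, grown in 70% growth medium (DMEM, 10% FBS) plus 30% L929-conditioned medium and given fresh medium 12-14 h before stimulation. Stimuli: IL-1 40 ng/ml, HKSA ~10^8 cfu/ml, pI:pC 50 μg/ml or CpG 10 μg/ml, ± compound at 10 μM (final) added from a 200x DMSO stock. IκBα and p38 profiled by immunoblot. Three independent experiments, quantitated and normalized.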

[8] = target: T1, Inhibitor of nuclear factor kappa-B kinase subunit beta (Mus musculus); experiment: Inhibition of IKKbeta in C57BL/6 mouse BMDM cells assessed as inhibition of LPS-induced MCP1 […] at 25 uM by Northern blot analysis

- inhibition [1]: inactive
- inhibition [2]: inactive
- inhibition [3]: inactive
- inhibition [4]: Active
- inhibition [5]: Active
- inhibition [6]: Active
- inhibition [7]: inactive
- inhibition [8]: Active
Structure (SMILES): O=C(CCCCCN1C(=O)C=CC1=O)Oc1ccc2cc(C(C(=O)NCc3ccccc3)N(C(=O)Cc3ccc4c(c3)OCO4)C3CC3)ccc2c1 (stereo not drawn)
